According to ChEMBL document CHEMBL4622841, “Structural modifications of indolinones bearing a pyrrole moiety and discovery of a multi-kinase inhibitor with potent antitumor activity” (Bioorg Med Chem, 2020):

Columns and labels:
[1] = target: Platelet-derived growth factor receptor beta (Homo sapiens, UniProt P09619); test: Inhibition of N-terminal GST-fused human PDGFRbeta cytoplasmic domain (557 to 1106 (end) residues) expressed in baculovirus expression system using FAM-labeled peptide and ATP as substrate preincubated for 10 mins followed by substrate addition measured after 1 hr by mobility shift assay
Chain of Platelet-derived growth factor receptor beta (P09619 whole entry, the tested form may be a part): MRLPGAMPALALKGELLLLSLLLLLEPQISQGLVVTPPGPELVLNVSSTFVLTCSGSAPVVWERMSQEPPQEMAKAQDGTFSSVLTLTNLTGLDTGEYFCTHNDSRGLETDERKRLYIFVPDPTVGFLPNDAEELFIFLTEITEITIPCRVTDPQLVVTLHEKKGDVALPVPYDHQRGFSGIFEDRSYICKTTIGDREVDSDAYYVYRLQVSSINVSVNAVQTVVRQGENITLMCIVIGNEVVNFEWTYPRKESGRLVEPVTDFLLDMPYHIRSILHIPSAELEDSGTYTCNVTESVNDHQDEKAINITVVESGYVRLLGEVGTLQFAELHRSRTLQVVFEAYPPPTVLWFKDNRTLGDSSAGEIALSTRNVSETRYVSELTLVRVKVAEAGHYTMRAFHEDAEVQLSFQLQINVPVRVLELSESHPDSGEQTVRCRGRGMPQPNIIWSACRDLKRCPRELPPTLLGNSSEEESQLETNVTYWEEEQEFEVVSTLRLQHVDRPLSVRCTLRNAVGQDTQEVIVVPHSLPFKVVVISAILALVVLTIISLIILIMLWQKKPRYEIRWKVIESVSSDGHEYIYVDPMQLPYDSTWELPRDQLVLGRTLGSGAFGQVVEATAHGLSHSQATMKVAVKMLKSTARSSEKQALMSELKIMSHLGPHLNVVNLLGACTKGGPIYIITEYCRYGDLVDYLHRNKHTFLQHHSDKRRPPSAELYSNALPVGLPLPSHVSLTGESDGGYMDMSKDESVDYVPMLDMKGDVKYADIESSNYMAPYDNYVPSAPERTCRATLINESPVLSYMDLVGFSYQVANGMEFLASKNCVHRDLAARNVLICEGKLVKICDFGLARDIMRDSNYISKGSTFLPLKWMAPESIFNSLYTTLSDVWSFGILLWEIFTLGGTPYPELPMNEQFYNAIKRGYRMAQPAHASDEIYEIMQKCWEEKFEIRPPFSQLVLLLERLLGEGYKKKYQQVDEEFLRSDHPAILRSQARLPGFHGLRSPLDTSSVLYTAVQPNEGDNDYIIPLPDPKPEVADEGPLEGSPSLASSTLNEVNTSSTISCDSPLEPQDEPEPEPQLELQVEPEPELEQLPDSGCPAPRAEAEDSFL

[2] = Inhibition of GST-tagged human recombinant VEGFR3 cytoplasmic domain (800 to 1297 residues) Q890H/V1128L/H1146R mutant expressed in baculovirus expression system using FAM-labeled peptide and ATP as substrate preincubated for 10 mins followed by substrate addition measured after 1 hr by mobility shift assay
[3] = Inhibition of N-terminal GST-tagged human recombinant PDGFRalpha D842I mutant expressed in baculovirus-infected Sf9 cells using FAM-labeled peptide and ATP as substrate preincubated for 10 mins followed by substrate addition measured after 1 hr by mobility shift assay
[4] = target: Tyrosine-protein kinase Lyn (Homo sapiens, UniProt P07948); test: Inhibition of LYN (unknown origin) using FAM-labeled peptide and ATP as substrate preincubated for 10 mins followed by substrate addition measured after 1 hr by mobility shift assay
Chain of Tyrosine-protein kinase Lyn (P07948 whole entry): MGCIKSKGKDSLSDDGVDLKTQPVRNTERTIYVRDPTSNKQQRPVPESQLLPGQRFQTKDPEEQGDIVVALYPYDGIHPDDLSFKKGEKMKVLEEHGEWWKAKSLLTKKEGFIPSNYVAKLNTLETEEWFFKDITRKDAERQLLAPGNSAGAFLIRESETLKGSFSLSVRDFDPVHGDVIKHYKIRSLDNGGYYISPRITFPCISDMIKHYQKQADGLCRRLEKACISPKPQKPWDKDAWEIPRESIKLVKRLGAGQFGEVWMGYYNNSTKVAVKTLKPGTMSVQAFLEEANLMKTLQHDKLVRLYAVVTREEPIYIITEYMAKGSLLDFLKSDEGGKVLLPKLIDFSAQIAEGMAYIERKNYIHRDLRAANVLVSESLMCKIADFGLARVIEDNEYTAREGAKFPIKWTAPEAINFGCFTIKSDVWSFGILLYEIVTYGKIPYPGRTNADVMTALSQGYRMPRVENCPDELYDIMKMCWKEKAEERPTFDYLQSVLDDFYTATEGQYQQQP

[5] = target: Cyclin-dependent kinase 2 (Homo sapiens, UniProt P24941); test: Inhibition of CDK2 (unknown origin) using FAM-labeled peptide and ATP as substrate preincubated for 10 mins followed by substrate addition measured after 1 hr by mobility shift assay
[6] = Half life in human liver microsomes; format: ADME, Microsome
[7] = Intrinsic clearance in human liver microsomes; format: ADME, Microsome; conditions: read-out: CLH
HT-29 = test: Antitumor activity against human HT-29 cells xenografted in nu/nu mouse assessed as tumour growth inhibition at 100 mg/kg, po qd for 18 days and measured twice per week by vernier caliper method; format: functional; conditions: HT-29, po, 432 h, read-out: TGI
[8] = Toxicity in nu/nu mouse xenografted with human HT-29 cells assessed as effect on body weight at 100 mg/kg, po qd for 18 days; format: organism-based; conditions: in vivo, 432 h
Summary of the method: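 Female nu/nu mice, 4–6 weeks old, implanted subcutaneously in the right flank with HT-29 cells (2×10⁶/mL). Once tumours reached 200 mm³, mice randomised to groups (n = 6) and dosed orally once daily at 100 mg/kg for 18 days. Body weight monitored during treatment. Results given as mean ± SD.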

[9] = target: Vascular endothelial growth factor receptor 2 (Homo sapiens, UniProt P35968); test: Inhibition of N-terminal GST fused human VEGFR2 cytoplasmic domain (790 to 1356 (end) residues) expressed in baculovirus expression system using FAM-labeled peptide and ATP as substrate preincubated for 10 mins followed by substrate addition measured after 1 hr by mobility shift assay
Chain of Vascular endothelial growth factor receptor 2 (P35968 whole entry, the tested form may be a part): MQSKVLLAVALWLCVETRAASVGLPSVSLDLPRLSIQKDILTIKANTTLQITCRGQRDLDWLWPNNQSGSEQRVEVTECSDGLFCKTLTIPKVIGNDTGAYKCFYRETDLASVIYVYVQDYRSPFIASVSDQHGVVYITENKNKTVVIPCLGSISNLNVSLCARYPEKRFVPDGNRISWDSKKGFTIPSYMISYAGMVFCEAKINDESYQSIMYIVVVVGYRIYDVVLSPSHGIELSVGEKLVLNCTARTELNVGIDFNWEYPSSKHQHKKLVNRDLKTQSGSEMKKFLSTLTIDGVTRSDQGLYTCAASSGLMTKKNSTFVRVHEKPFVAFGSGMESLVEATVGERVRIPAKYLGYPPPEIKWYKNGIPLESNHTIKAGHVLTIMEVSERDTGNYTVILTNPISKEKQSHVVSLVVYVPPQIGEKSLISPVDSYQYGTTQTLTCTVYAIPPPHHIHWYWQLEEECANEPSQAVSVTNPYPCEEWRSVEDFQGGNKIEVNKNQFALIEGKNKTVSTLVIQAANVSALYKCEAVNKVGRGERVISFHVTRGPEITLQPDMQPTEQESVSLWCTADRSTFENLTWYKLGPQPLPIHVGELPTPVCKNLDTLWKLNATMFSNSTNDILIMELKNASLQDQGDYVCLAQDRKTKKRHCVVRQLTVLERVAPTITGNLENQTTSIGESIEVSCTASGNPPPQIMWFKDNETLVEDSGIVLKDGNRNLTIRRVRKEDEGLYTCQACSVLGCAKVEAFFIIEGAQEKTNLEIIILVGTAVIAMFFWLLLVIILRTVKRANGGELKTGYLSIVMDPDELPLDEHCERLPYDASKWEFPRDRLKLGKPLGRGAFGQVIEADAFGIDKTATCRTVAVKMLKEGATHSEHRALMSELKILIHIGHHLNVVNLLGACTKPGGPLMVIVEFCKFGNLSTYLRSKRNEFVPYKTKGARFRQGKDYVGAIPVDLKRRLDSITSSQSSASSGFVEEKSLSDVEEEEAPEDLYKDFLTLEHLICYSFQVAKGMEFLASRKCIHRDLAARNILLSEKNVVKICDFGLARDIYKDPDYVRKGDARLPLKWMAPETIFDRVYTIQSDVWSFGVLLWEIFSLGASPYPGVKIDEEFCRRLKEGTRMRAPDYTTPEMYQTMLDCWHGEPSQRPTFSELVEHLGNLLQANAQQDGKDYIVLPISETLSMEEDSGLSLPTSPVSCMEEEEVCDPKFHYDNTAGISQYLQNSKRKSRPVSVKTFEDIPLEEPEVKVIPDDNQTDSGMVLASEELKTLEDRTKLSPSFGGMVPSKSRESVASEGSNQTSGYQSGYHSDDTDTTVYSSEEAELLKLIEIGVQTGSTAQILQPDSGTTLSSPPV

Compound | IC50 [1] [nM] | also measured
COC(=O)c1ccc2c(c1)NC(=O)/C2=C(\Nc1ccc(-n2c(C)ccc2CN(C)C)nc1)c1ccccc1 | 32 | –
COC(=O)c1ccc2c(c1)NC(=O)/C2=C(\Nc1ccc(N(C)C(=O)CN2CCN(C)CC2)cc1)c1ccccc1 [NINTEDANIB] | – | IC50 [2]: 3 nM; IC50 [3]: 1.9 nM; IC50 [4]: 55 nM; IC50 [5]: > 1000 nM; half-life [6]: 27.4 min; CLint scaled [7]: 63.5 mL/min/kg; inhibition in vivo at 100 mg/kg (HT-29): 44.3%; Activity [8]: Non-Toxic
COC(=O)c1ccc2c(c1)NC(=O)/C2=C(\Nc1ccc(-n2cccc2CN(C)C)cc1)c1ccccc1 | 11 | –
COC(=O)c1ccc2c(c1)NC(=O)/C2=C(\Nc1ccc(-n2c(C)ccc2CN2CCOCC2)cc1)c1ccccc1 | 37 | –
COC(=O)c1ccc2c(c1)NC(=O)/C2=C(\Nc1ccc(-n2cccc2CN(C)C)c(C)c1)c1ccccc1 | 31 | –
CCN(CC)Cc1ccc(C)n1-c1ccc(N/C(=C2\C(=O)Nc3cc(C(=O)OC)ccc32)c2ccccc2)cc1 | 23.8 | –
COC(=O)c1ccc2c(c1)NC(=O)/C2=C(\Nc1ccc(-n2cccc2CN(C)C)nc1)c1ccccc1 | 26 | –
COC(=O)c1ccc2c(c1)NC(=O)/C2=C(\Nc1ccc(-n2c(C)ccc2CN(C)C)cc1)c1ccccc1 | 45.3 | –
COC(=O)c1ccc2c(c1)NC(=O)/C2=C(\Nc1cnc(-n2cccc2CN(C)C)c(C)c1)c1ccccc1 | 71 | IC50 [9]: > 1000 nM

Continued, in another order:

IC50 [1] [nM] | Compound | also measured
206 | COC(=O)c1ccc2c(c1)NC(=O)/C2=C(\Nc1ccc(-n2cccc2CN2CCN(C)CC2)c(C)c1)c1ccccc1 | –
114 | COC(=O)c1ccc2c(c1)NC(=O)/C2=C(\Nc1ccc(-n2cccc2CN2CCN(C)CC2)nc1)c1ccccc1 | –
> 300 | COC(=O)c1ccc2c(c1)NC(=O)/C2=C(\Nc1cnc(-n2cccc2CN2CCN(C)CC2)c(C)c1)c1ccccc1 | IC50 [9]: > 1000 nM
123 | COC(=O)c1ccc2c(c1)NC(=O)/C2=C(\Nc1ccc(-n2c(C)ccc2CN2CCN(C)CC2)nc1)c1ccccc1 | –
55 | COC(=O)c1ccc2c(c1)NC(=O)/C2=C(\Nc1ccc(-n2cccc2CN2CCN(C)CC2)cc1)c1ccccc1 | –
